Measurements: ChEMBL document CHEMBL4049394, “Desing and synthesis of potent anti-Trypanosoma cruzi agents new thiazoles derivatives which induce apoptotic parasite death” (Eur J Med Chem, 2017)

Assays:
Trypanosoma cruzi [1] = experiment: Induction of apoptosis in bloodstream trypomastigote stage of Trypanosoma cruzi Y infected in monkey LLC-MK2 cells assessed as late apoptotic cells at 3.2 uM measured after 24 hrs by Annexin-V-FITC/propidium iodide staining based flow cytometric method (reference value: 0.27%); type: functional
Trypanosoma cruzi [2] = experiment: Potency index, ratio of benznidazole CC50 to compound CC50 for Trypanosoma cruzi Dm28c epimastigotes; type: functional
Trypanosoma cruzi [3] = experiment: Induction of apoptosis in bloodstream trypomastigote stage of Trypanosoma cruzi Y infected in monkey LLC-MK2 cells assessed as early apoptotic cells at 1.6 uM measured after 24 hrs by Annexin-V-FITC/propidium iodide staining based flow cytometric method (reference value: 0.31%); type: functional
Trypanosoma cruzi [4] = experiment: Antitrypanosomal activity against Trypanosoma cruzi Dm28c epimastigotes measured after 4 to 5 days by neubauer chamber method; type: functional
Method in brief: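 Dm28c epimastigotes in LIT with 10% FBS, 1% hemin and gentamycin at 27 °C. Seeded at 10^6 cells/well and treated in triplicate for 4 days (table footnote: 5 days). Parasites counted in a Neubauer chamber against untreated wells as 100%. IC50 by nonlinear regression from at least five concentrations. Experiment repeated; only values with SD < 10% of mean kept.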

Trypanosoma cruzi [5] = experiment: Induction of apoptosis in bloodstream trypomastigote stage of Trypanosoma cruzi Y infected in monkey LLC-MK2 cells assessed as late apoptotic cells at 1.6 uM measured after 24 hrs by Annexin-V-FITC/propidium iodide staining based flow cytometric method (reference value: 0.27%); type: functional
[6] = Selectivity index, ratio of highest non-cytotoxic concentration for mouse J774A.1 cells to CC50 for bloodstream trypomastigote stage of Trypanosoma cruzi Y infected in monkey LLC-MK2 cells; type: toxicity, cell-based; details: read-out: Selectivity Index
Method in brief: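 Selectivity index is the highest non-cytotoxic concentration in J774A.1 macrophages divided by the 50% value against Y strain trypomastigotes measured after 24 h.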

Trypanosoma cruzi [7] = experiment: Induction of apoptosis in bloodstream trypomastigote stage of Trypanosoma cruzi Y infected in monkey LLC-MK2 cells assessed as early apoptotic cells at 3.2 uM measured after 24 hrs by Annexin-V-FITC/propidium iodide staining based flow cytometric method (reference value: 0.31%); type: functional
Trypanosoma cruzi [8] = experiment: Potency index, ratio of benznidazole CC50 to compound CC50 for bloodstream trypomastigote stage of Trypanosoma cruzi Y infected in monkey LLC-MK2 cells; type: functional
Trypanosoma cruzi [9] = experiment: Antitrypanosomal activity against bloodstream trypomastigote stage of Trypanosoma cruzi Y infected in monkey LLC-MK2 cells measured after 24 hrs by neubauer chamber method; type: functional; details: LLC-MK2, in Primates
Method in brief: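 Y strain trypomastigotes taken from LLC-MK2 culture supernatant and held in RPMI-1640 with 10% FBS. Seeded at 4×10^5 cells/well and treated in triplicate for 24 h at 37 °C, 5% CO2. Motile parasites counted in a Neubauer chamber against untreated wells. IC50 by nonlinear regression from at least seven concentrations. Experiment repeated; SD < 10% of mean required.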

[10] = Cytotoxicity against mouse J774A.1 cells after 24 to 72 hrs by MTT assay; type: cell-based, J774.A1; details: read-out: MNCC
Method in brief: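 J774A.1 macrophages in DMEM with 10% heat-inactivated FBS at 37 °C, 5% CO2. Seeded at 1×10^5 cells/well, 24 h preincubation, then compounds at 1–100 µg/mL for 72 h (table footnote: viability at 24 h). MTT 2 h, formazan dissolved in DMSO, absorbance read at 570 nm. Highest non-cytotoxic concentration reported.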

Trypanosoma cruzi [11] = experiment: Induction of apoptosis in bloodstream trypomastigote stage of Trypanosoma cruzi Y infected in monkey LLC-MK2 cells assessed as necrotic cells at 1.6 uM measured after 24 hrs by Annexin-V-FITC/propidium iodide staining based flow cytometric method (reference value: 0.014%); type: functional
Trypanosoma cruzi [12] = experiment: Induction of apoptosis in bloodstream trypomastigote stage of Trypanosoma cruzi Y infected in monkey LLC-MK2 cells assessed as necrotic cells at 3.2 uM measured after 24 hrs by Annexin-V-FITC/propidium iodide staining based flow cytometric method (reference value: 0.014%); type: functional
Trypanosoma cruzi [13] = experiment: Induction of apoptosis in bloodstream trypomastigote stage of Trypanosoma cruzi Y infected in monkey LLC-MK2 cells assessed as late apoptotic cells at 5 uM measured after 24 hrs by Annexin-V-FITC/propidium iodide staining based flow cytometric method (reference value: 0.27%); type: functional
Trypanosoma cruzi [14] = experiment: Induction of apoptosis in bloodstream trypomastigote stage of Trypanosoma cruzi Y infected in monkey LLC-MK2 cells assessed as early apoptotic cells at 2.5 uM measured after 24 hrs by Annexin-V-FITC/propidium iodide staining based flow cytometric method (reference value: 0.31%); type: functional
Trypanosoma cruzi [15] = experiment: Induction of apoptosis in bloodstream trypomastigote stage of Trypanosoma cruzi Y infected in monkey LLC-MK2 cells assessed as late apoptotic cells at 2.5 uM measured after 24 hrs by Annexin-V-FITC/propidium iodide staining based flow cytometric method (reference value: 0.27%); type: functional
Trypanosoma cruzi [16] = experiment: Induction of apoptosis in bloodstream trypomastigote stage of Trypanosoma cruzi Y infected in monkey LLC-MK2 cells assessed as necrotic cells at 2.5 uM measured after 24 hrs by Annexin-V-FITC/propidium iodide staining based flow cytometric method (reference value: 0.014%); type: functional
Trypanosoma cruzi [17] = experiment: Induction of apoptosis in bloodstream trypomastigote stage of Trypanosoma cruzi Y infected in monkey LLC-MK2 cells assessed as early apoptotic cells at 5 uM measured after 24 hrs by Annexin-V-FITC/propidium iodide staining based flow cytometric method (reference value: 0.31%); type: functional
Trypanosoma cruzi [18] = experiment: Induction of apoptosis in bloodstream trypomastigote stage of Trypanosoma cruzi Y infected in monkey LLC-MK2 cells assessed as necrotic cells at 5 uM measured after 24 hrs by Annexin-V-FITC/propidium iodide staining based flow cytometric method (reference value: 0.014%); type: functional
Trypanosoma cruzi [19] = experiment: Induction of apoptosis in bloodstream trypomastigote stage of Trypanosoma cruzi Y infected in monkey LLC-MK2 cells assessed as late apoptotic cells at 2.2 uM measured after 24 hrs by Annexin-V-FITC/propidium iodide staining based flow cytometric method (reference value: 0.27%); type: functional
Trypanosoma cruzi [20] = experiment: Induction of apoptosis in bloodstream trypomastigote stage of Trypanosoma cruzi Y infected in monkey LLC-MK2 cells assessed as necrotic cells at 4.4 uM measured after 24 hrs by Annexin-V-FITC/propidium iodide staining based flow cytometric method (reference value: 0.014%); type: functional
Trypanosoma cruzi [21] = experiment: Induction of apoptosis in bloodstream trypomastigote stage of Trypanosoma cruzi Y infected in monkey LLC-MK2 cells assessed as late apoptotic cells at 4.4 uM measured after 24 hrs by Annexin-V-FITC/propidium iodide staining based flow cytometric method (reference value: 0.27%); type: functional
Trypanosoma cruzi [22] = experiment: Induction of apoptosis in bloodstream trypomastigote stage of Trypanosoma cruzi Y infected in monkey LLC-MK2 cells assessed as early apoptotic cells at 4.4 uM measured after 24 hrs by Annexin-V-FITC/propidium iodide staining based flow cytometric method (reference value: 0.31%); type: functional
Trypanosoma cruzi [23] = experiment: Induction of apoptosis in bloodstream trypomastigote stage of Trypanosoma cruzi Y infected in monkey LLC-MK2 cells assessed as early apoptotic cells at 2.2 uM measured after 24 hrs by Annexin-V-FITC/propidium iodide staining based flow cytometric method (reference value: 0.31%); type: functional
Trypanosoma cruzi [24] = experiment: Induction of apoptosis in bloodstream trypomastigote stage of Trypanosoma cruzi Y infected in monkey LLC-MK2 cells assessed as necrotic cells at 2.2 uM measured after 24 hrs by Annexin-V-FITC/propidium iodide staining based flow cytometric method (reference value: 0.014%); type: functional
Trypanosoma cruzi [25] = experiment: Induction of apoptosis in bloodstream trypomastigote stage of Trypanosoma cruzi Y infected in monkey LLC-MK2 cells assessed as early apoptotic cells at 1.2 uM measured after 24 hrs by Annexin-V-FITC/propidium iodide staining based flow cytometric method (reference value: 0.31%); type: functional
Trypanosoma cruzi [26] = experiment: Induction of apoptosis in bloodstream trypomastigote stage of Trypanosoma cruzi Y infected in monkey LLC-MK2 cells assessed as late apoptotic cells at 2.4 uM measured after 24 hrs by Annexin-V-FITC/propidium iodide staining based flow cytometric method (reference value: 0.27%); type: functional
Trypanosoma cruzi [27] = experiment: Induction of apoptosis in bloodstream trypomastigote stage of Trypanosoma cruzi Y infected in monkey LLC-MK2 cells assessed as necrotic cells at 1.2 uM measured after 24 hrs by Annexin-V-FITC/propidium iodide staining based flow cytometric method (reference value: 0.014%); type: functional
Trypanosoma cruzi [28] = experiment: Induction of apoptosis in bloodstream trypomastigote stage of Trypanosoma cruzi Y infected in monkey LLC-MK2 cells assessed as early apoptotic cells at 2.4 uM measured after 24 hrs by Annexin-V-FITC/propidium iodide staining based flow cytometric method (reference value: 0.31%); type: functional
Trypanosoma cruzi [29] = experiment: Induction of apoptosis in bloodstream trypomastigote stage of Trypanosoma cruzi Y infected in monkey LLC-MK2 cells assessed as viable cells at 2.4 uM measured after 24 hrs by Annexin-V-FITC/propidium iodide staining based flow cytometric method (reference value: 99.4%); type: functional
Trypanosoma cruzi [30] = experiment: Induction of apoptosis in bloodstream trypomastigote stage of Trypanosoma cruzi Y infected in monkey LLC-MK2 cells assessed as viable cells at 1.2 uM measured after 24 hrs by Annexin-V-FITC/propidium iodide staining based flow cytometric method (reference value: 99.4%); type: functional
Trypanosoma cruzi [31] = experiment: Induction of apoptosis in bloodstream trypomastigote stage of Trypanosoma cruzi Y infected in monkey LLC-MK2 cells assessed as late apoptotic cells at 1.2 uM measured after 24 hrs by Annexin-V-FITC/propidium iodide staining based flow cytometric method (reference value: 0.27%); type: functional
[32] = target: Cruzipain (Trypanosoma cruzi) (UniProt P25779); experiment: Inhibition of Trypanosoma cruzi cruzain at 50 uM using Z-phe-Arg-aminomethylcoumarin as substrate pretreated for 10 mins measured for 5 mins by fluorometric method relative to control
Cruzipain (Trypanosoma cruzi), sequence (P25779 123-467 limits assumed): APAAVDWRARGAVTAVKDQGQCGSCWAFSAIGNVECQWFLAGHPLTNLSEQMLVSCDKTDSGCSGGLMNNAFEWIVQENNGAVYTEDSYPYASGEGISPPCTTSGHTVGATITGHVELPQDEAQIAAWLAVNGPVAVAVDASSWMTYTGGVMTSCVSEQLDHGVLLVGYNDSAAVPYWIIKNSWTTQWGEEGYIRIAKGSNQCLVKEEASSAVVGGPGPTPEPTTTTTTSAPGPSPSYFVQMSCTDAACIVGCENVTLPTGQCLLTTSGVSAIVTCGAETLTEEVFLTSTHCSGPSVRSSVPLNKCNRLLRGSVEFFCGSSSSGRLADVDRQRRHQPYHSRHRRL
Method in brief: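 Cruzain at 0.5 nM in 0.1 M sodium acetate pH 5.5 with 0.1 mM β-mercaptoethanol and 0.01% Triton X-100. Compound screened at 50 µM after a 10-min preincubation with enzyme, then 2.5 µM Z-FR-AMC added. AMC fluorescence (ex 340/em 440 nm) followed for 5 min. Activity taken from initial rates relative to a DMSO control. Two independent experiments, each in triplicate.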

Trypanosoma cruzi [33] = experiment: Induction of apoptosis in bloodstream trypomastigote stage of Trypanosoma cruzi Y infected in monkey LLC-MK2 cells assessed as necrotic cells at 2.4 uM measured after 24 hrs by Annexin-V-FITC/propidium iodide staining based flow cytometric method (reference value: 0.014%); type: functional

Compound: C/C(=N\N=c1/scc(-c2ccc(Cl)cc2Cl)n1-c1ccccc1)c1ccccn1
- Activity (Trypanosoma cruzi [1]): 4.3%
- Ratio (Trypanosoma cruzi [2]): 18
- Activity (Trypanosoma cruzi [3]): 39.5%
- CC50 (Trypanosoma cruzi [4]): 2700 nM
- Activity (Trypanosoma cruzi [5]): 4%
- selectivity ratio [6]: 50 to 51
- Activity (Trypanosoma cruzi [7]): 39.4%
- Ratio (Trypanosoma cruzi [8]): 4 - 5
- CC50 (Trypanosoma cruzi [9]): 1600 nM
- MNTC [10]: 81 µM
- Activity (Trypanosoma cruzi [11]): 2.9%
- Activity (Trypanosoma cruzi [12]): 3.2%

Compound: C/C(=N\NC(=S)Nc1ccccc1)c1ccccn1
- Activity (Trypanosoma cruzi [13]): 4.8%
- CC50 (Trypanosoma cruzi [4]): 15400 nM
- Activity (Trypanosoma cruzi [14]): 36.8%
- Activity (Trypanosoma cruzi [15]): 5.4%
- Activity (Trypanosoma cruzi [16]): 3.6%
- selectivity ratio [6]: 8.4
- Activity (Trypanosoma cruzi [17]): 36%
- CC50 (Trypanosoma cruzi [9]): 2500 nM
- MNTC [10]: 21 µM
- Activity (Trypanosoma cruzi [18]): 3.55%

Compound: C/C(=N\N=c1/scc(-c2ccc(Br)cc2)n1C)c1ccccn1
- Ratio (Trypanosoma cruzi [2]): 15
- Activity (Trypanosoma cruzi [19]): 4%
- CC50 (Trypanosoma cruzi [4]): 3200 nM
- Activity (Trypanosoma cruzi [20]): 3.15%
- Activity (Trypanosoma cruzi [21]): 4.7%
- Activity (Trypanosoma cruzi [22]): 35%
- selectivity ratio [6]: 15
- Activity (Trypanosoma cruzi [23]): 38%
- Activity (Trypanosoma cruzi [24]): 3%
- CC50 (Trypanosoma cruzi [9]): 2200 nM
- MNTC [10]: 33 µM

Compound: COc1ccc(-c2cs/c(=N\N=C(/C)c3ccccn3)n2-c2ccccc2)cc1
- Activity (Trypanosoma cruzi [25]): 38.6 - 39.6%
- Ratio (Trypanosoma cruzi [2]): 10
- Activity (Trypanosoma cruzi [26]): 3.67 - 4.5%
- CC50 (Trypanosoma cruzi [4]): 5000 nM
- Activity (Trypanosoma cruzi [27]): 2.99 - 3.53%
- Activity (Trypanosoma cruzi [28]): 36.4 - 38.9%
- selectivity ratio [6]: 397 to 398
- Ratio (Trypanosoma cruzi [8]): 4 - 5
- Activity (Trypanosoma cruzi [29]): 55.2%
- Activity (Trypanosoma cruzi [30]): 53.8%
- Activity (Trypanosoma cruzi [31]): 3.61 - 4.8%
- CC50 (Trypanosoma cruzi [9]): 1200 nM
- inhibition [32]: 48%
- MNTC [10]: 477 µM
- Activity (Trypanosoma cruzi [33]): 2.3 - 3.48%
